In brackets after ≈: the same amount, converted by molar mass. Activity calls are given as the source filed them. No cut-off for these calls is given here.
Legend:
Mus musculus [1] = assay: Antifibrotic activity against intranasal bleomycin-induced C57BL/6 mouse lung fibrosis model assessed as reduction in Ashcroft score at 50 mg/kg, po twice daily for 14 days; type: functional, organism-based; settings: time 14.0 day
Summary of the method: (§1)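 Male C57BL/6 mice (7–8 weeks on arrival, one week acclimation) given bleomycin intranasally; prophylactic oral dosing twice daily for 14 days. Lungs scored histologically by Matsuse-modified Ashcroft score; 14–15 mice per group; Mann–Whitney vs bleomycin/vehicle.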

[2] = Clearance in Sprague-Dawley rat at 1 mg/kg, iv measured up to 24 hrs by LC-MS/MS analysis; type: ADME, organism-based; settings: in vivo
Summary of the method: (§2)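 Male Sprague-Dawley rats (6–8 weeks), n = 3 per route; iv bolus 1 mg/kg in PEG200/water 60/40; gavage 5 or 10 mg/kg in PEG400/MC 0.5% after ≥12 h fast. Li-heparin plasma sampled to 24 h, LC-MS/MS, noncompartmental analysis. Plasma protein binding: 5 μM compound, 4 h incubation.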

[3] = Intrinsic clearance unbound in mouse liver microsomes at 1 uM […] by LC-MS/MS analysis; type: ADME, Microsome
[4] = Plasma protein binding CD1 mouse plasma at 5 uM incubated for 4 hrs; type: ADME, cell-free; settings: read-out: PPB (converted)
Summary of the method: (§3)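 Male CD1 mice, composite design, n = 6 per route; iv 1 mg/kg in PEG200/water 60/40, oral gavage 5 mg/kg in Tween 80/MC 0.5% or PEG400/MC 0.5% after ≥12 h fast. Li-heparin blood sampled to 24 h, plasma by LC-MS/MS; noncompartmental analysis. Plasma protein binding: 5 μM compound, 4 h incubation.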

[5] = Oral bioavailability in beagle dog at 5 mg/kg measured up to 24 hrs by LC-MS/MS analysis; type: ADME, organism-based, Canis lupus familiaris; settings: in vivo
Summary of the method: (§4)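 Non-naive male Beagle dogs (n = 3) given 1 mg/kg iv as 10 min infusion; after 3-day washout, oral gavage 5 or 1 mg/kg in PEG400/MC 0.5% or MC 0.5% after ≥12 h fast. Jugular or cephalic blood into lithium heparin to 24 h; plasma analysed. Plasma protein binding: 5 μM compound, 4 h incubation.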

[6] = Oral bioavailability in CD1 mouse at 5 mg/kg measured up to 24 hrs by LC-MS/MS analysis; type: ADME, organism-based; settings: in vivo; summary of the method: as §3
[7] = Intrinsic clearance unbound in human liver microsomes at 1 uM […] by LC-MS/MS analysis; type: ADME, Microsome
CYP2C19 = CYP2C19 (Homo sapiens, UniProt P33261); assay: Inhibition of recombinant CYP2C19 (unknown origin) at 10 uM; type: ADME
CYP2C19, sequence (P33261 whole entry): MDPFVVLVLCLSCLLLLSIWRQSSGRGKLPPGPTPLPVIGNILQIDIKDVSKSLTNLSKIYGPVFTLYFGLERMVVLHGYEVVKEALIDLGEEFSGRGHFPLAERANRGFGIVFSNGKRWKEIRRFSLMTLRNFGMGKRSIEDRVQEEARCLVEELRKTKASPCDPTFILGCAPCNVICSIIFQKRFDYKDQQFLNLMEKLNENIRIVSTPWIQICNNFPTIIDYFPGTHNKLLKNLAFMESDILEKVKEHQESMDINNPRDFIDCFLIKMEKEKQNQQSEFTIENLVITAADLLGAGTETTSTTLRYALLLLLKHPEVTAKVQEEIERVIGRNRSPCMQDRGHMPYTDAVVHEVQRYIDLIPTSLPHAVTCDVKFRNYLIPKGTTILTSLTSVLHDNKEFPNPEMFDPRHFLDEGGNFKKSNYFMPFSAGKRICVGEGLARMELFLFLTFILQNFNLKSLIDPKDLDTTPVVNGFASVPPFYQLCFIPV

[8] = Half life in CD1 mouse at 1 mg/kg, iv measured up to 24 hrs by LC-MS/MS analysis; type: ADME, organism-based; settings: in vivo; summary of the method: as §3
[9] = Oral bioavailability in Sprague-Dawley rat at 5 mg/kg measured up to 24 hrs by LC-MS/MS analysis; type: ADME, organism-based; settings: in vivo; summary of the method: as §2
[10] = biological target: T1, Sphingosine 1-phosphate receptor 2 (Homo sapiens, UniProt O95136); assay: Antagonist activity at recombinant human S1P2 receptor in HFL1 cells assessed as inhibition of EC80 S1P-induced IL8 release measured as unbound concentration incubated for 16 to 24 hrs in presence of 2% HSA by ELISA; type: functional, cell-based; settings: filed as antagonist, time 16-24 hrs
T1 sequence (O95136 whole entry): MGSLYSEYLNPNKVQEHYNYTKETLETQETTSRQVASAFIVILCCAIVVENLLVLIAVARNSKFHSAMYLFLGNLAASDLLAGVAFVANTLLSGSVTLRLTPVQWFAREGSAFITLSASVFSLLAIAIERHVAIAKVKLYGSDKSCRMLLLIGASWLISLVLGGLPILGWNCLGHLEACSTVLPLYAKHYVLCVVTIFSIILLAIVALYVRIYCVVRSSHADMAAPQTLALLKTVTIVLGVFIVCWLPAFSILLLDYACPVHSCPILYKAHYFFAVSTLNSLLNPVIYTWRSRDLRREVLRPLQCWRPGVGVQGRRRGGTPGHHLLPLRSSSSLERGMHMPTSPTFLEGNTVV
Summary of the method: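 IL8 IC50 from the 2% HSA condition converted to free IC50 = IC50 × fu,medium, where fu,medium is estimated from human plasma protein binding fraction unbound and the serum percentage used in the assay.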

CYP2C9 = CYP2C9 (Homo sapiens, UniProt P11712); assay: Inhibition of recombinant CYP2C9 (unknown origin) at 10 uM; type: ADME
CYP2C9, sequence (P11712 whole entry): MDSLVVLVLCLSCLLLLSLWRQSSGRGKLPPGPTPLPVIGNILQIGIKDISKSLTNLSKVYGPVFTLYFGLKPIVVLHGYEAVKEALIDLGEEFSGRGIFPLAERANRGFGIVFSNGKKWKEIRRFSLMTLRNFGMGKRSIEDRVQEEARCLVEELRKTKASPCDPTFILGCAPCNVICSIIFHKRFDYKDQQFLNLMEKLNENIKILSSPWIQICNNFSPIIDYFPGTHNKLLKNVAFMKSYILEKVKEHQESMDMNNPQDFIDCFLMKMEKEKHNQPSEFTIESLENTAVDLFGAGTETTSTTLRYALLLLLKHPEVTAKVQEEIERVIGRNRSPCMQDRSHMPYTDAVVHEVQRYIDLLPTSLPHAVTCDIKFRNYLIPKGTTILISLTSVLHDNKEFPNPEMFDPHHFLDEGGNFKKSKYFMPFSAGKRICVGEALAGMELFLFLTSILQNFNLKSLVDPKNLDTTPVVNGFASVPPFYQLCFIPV

[11] = Clearance in CD1 mouse at 1 mg/kg, iv measured up to 24 hrs by LC-MS/MS analysis; type: ADME, organism-based; settings: in vivo; summary of the method: as §3
[12] = Plasma protein binding beagle dog plasma at 5 uM incubated for 4 hrs; type: ADME, cell-free, Canis lupus familiaris; settings: read-out: PPB (converted); summary of the method: as §4
[13] = Clearance in beagle dog at 1 mg/kg, iv measured up to 24 hrs by LC-MS/MS analysis; type: ADME, organism-based, Canis lupus familiaris; settings: in vivo; summary of the method: as §4
[14] = Half life in beagle dog at 1 mg/kg, iv measured up to 24 hrs by LC-MS/MS analysis; type: ADME, organism-based, Canis lupus familiaris; settings: in vivo; summary of the method: as §4
[15] = biological target: T1, Sphingosine 1-phosphate receptor 2; assay: Antagonist activity at human S1P2 receptor expressed in CHO cells assessed as EC80 S1P-induced calcium flux measured for 3 mins by fluorescence assay; type: functional, cell-based
Summary of the method: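 Same dye-loaded, starved human S1P2-CHO cells; after agonist readout, 15 min at 37 °C, then stimulated with S1P at EC80, fluorescence read 3 min. Max/baseline ratio normalized to vehicle and S1P EC80. 10-point 1/3 dilutions from 20 μM final; IC50 derived; geometric mean of ≥2 runs.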

[16] = Volume of distribution at steady state in Sprague-Dawley rat at 1 mg/kg, iv measured up to 24 hrs by LC-MS/MS analysis; type: ADME, organism-based; settings: in vivo, read-out: Vdss; summary of the method: as §2
[17] = Plasma protein binding Sprague-Dawley rat plasma at 5 uM incubated for 4 hrs; type: ADME, cell-free; settings: read-out: PPB (converted); summary of the method: as §2
[18] = Half life in Sprague-Dawley rat at 1 mg/kg, iv measured up to 24 hrs by LC-MS/MS analysis; type: ADME, organism-based; settings: in vivo; summary of the method: as §2
[19] = biological target: T1, Sphingosine 1-phosphate receptor 2; assay: Antagonist activity at recombinant human S1P2 receptor in HFL1 cells assessed as inhibition of EC80 S1P-induced IL8 release incubated for 16 to 24 hrs in presence of 2% HSA by ELISA; type: functional, cell-based
Summary of the method: (§5)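 HFL-1 lung fibroblasts seeded in 96- or 384-well plates, then medium replaced by starvation medium with 1% heat-inactivated FBS, ±1.95% HSA (2% HSA condition), 16–24 h. 10-point 1/3 dilutions, 30 μM top final, 1 h, then S1P at EC80 (without HSA: 1 μM 96-well or 0.5 μM 384-well; with HSA: 5 or 2 μM).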

[20] = Thermodynamic solubility in FaSSIF; type: physicochemical; settings: read-out: Therm_solubility
[21] = biological target: T1, Sphingosine 1-phosphate receptor 2; assay: Antagonist activity at recombinant human S1P2 receptor in HFL1 cells assessed as inhibition of EC80 S1P-induced IL8 release incubated for 16 to 24 hrs in absence of HSA by ELISA; type: functional, cell-based; summary of the method: as §5
CYP3A4 = CYP3A4 (Homo sapiens, UniProt P08684); assay: Inhibition of recombinant CYP3A4 (unknown origin) at 10 uM; type: ADME
CYP3A4, sequence (P08684 whole entry): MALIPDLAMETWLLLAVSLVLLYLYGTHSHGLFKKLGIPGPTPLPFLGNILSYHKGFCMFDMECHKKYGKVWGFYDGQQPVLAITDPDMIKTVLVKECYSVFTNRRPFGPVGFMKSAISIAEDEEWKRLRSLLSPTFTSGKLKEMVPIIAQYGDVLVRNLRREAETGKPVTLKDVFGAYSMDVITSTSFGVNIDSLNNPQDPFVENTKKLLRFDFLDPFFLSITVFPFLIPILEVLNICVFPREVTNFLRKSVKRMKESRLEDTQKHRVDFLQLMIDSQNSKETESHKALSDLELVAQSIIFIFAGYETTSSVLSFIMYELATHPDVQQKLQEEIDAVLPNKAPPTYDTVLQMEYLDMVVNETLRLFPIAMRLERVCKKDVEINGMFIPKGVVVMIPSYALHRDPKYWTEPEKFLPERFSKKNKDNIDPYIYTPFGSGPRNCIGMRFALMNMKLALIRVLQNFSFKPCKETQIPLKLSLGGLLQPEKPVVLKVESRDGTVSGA

[22] = biological target: T1, Sphingosine 1-phosphate receptor 2; assay: Antagonist activity at recombinant human S1P2 receptor expressed in CHO cells assessed as EC80 S1P-induced activation incubated for 4 hrs in presence of [35S]GTPgammaS by Topcount reader; type: functional, cell-based
Summary of the method: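 Membranes from stable lines overexpressing recombinant human S1P2, preincubated with PVT-WGA SPA beads, mixed with compound serial dilutions, [35S]GTPγS and S1P at EC80. Incubated 4 h at room temperature, centrifuged, scintillation counted. Antagonist mode; IC50 as geometric mean of ≥2 runs.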

[23] = Volume of distribution at steady state in CD1 mouse at 1 mg/kg, iv measured up to 24 hrs by LC-MS/MS analysis; type: ADME, organism-based; settings: in vivo, read-out: Vdss; summary of the method: as §3
[24] = Volume of distribution at steady state in beagle dog at 1 mg/kg, iv measured up to 24 hrs by LC-MS/MS analysis; type: ADME, organism-based, Canis lupus familiaris; settings: in vivo, read-out: Vdss; summary of the method: as §4
[25] = Thermodynamic solubility in FaSSGF at pH 1.6; type: physicochemical; settings: read-out: Therm_solubility
Mus musculus [26] = assay: Antifibrotic activity against intranasal bleomycin-induced C57BL/6 mouse lung fibrosis model assessed as reduction in Ashcroft score at 1 to 10 mg/kg, po twice daily for 14 days; type: functional, organism-based; settings: dose 1-10 mg/kg, time 14.0 day; summary of the method: as §1
[27] = biological target: Voltage-gated inwardly rectifying potassium channel KCNH2 (Homo sapiens, UniProt Q12809); assay: Inhibition of human ERG
Voltage-gated inwardly rectifying potassium channel KCNH2, sequence (Q12809 whole entry): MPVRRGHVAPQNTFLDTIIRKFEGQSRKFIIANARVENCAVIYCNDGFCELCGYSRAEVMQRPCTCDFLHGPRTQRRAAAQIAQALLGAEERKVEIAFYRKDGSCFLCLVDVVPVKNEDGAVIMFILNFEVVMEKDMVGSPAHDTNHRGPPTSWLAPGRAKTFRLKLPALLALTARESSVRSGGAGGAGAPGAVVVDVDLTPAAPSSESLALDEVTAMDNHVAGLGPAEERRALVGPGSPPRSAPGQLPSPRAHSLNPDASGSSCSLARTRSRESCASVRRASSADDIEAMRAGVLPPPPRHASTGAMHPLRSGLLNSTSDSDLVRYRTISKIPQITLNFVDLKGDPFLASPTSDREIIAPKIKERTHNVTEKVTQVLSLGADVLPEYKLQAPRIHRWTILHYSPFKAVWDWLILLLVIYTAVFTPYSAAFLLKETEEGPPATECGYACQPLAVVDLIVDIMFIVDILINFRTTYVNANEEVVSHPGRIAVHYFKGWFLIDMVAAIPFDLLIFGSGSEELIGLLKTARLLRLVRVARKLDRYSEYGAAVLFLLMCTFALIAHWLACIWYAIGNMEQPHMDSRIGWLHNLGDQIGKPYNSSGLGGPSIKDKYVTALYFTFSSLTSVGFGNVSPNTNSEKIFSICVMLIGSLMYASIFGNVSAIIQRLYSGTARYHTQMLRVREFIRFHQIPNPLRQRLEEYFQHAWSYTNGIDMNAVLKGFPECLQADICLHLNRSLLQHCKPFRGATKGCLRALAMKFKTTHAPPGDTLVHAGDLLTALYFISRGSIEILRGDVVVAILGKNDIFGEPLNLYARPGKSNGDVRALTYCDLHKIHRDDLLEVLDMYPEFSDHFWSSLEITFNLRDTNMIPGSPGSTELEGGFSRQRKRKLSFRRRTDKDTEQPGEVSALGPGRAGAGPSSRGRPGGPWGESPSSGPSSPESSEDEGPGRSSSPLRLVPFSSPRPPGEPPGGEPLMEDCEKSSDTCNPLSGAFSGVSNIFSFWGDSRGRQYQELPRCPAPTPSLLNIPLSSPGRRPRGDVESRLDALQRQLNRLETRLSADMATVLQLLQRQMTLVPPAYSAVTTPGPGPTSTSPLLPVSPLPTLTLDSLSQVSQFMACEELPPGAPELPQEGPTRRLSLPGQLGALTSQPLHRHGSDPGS

Fibroblast = assay: Prevention of S1P-induced human pulmonary fibroblasts contraction in collagen gel lattice mixture pretreated with TGFbeta for 72 hrs followed by treated at 0.5 to 5 uM compound incubated for 2 hrs then treated with S1P for 1 hr; type: functional, cell-based; settings: dose 0.5-5 µM, time 96.0 hrs, in the assay text read “96 hrs” for “72 hrs”
Summary of the method: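 Normal human lung fibroblasts pretreated 4 days with 1 ng/mL TGF-β, embedded in neutralized collagen I gels (200,000 cells/gel), kept 72 h in serum-free FGM with TGF-β for stress build-up. Compound added for 2 h, then 1 μM S1P; gels released and incubated 1 h at 37 °C; gel area imaged. Mean with 95% CI.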

Mus musculus [28] = assay: Antifibrotic activity against intranasal bleomycin-induced C57BL/6 mouse lung fibrosis model assessed as reduction in Ashcroft score at 3 to 30 mg/kg, po twice daily for 14 days; type: functional, organism-based; settings: dose 3-30 mg/kg, time 14.0 day; summary of the method: as §1
[29] = Oral bioavailability in beagle dog at 1 mg/kg measured up to 24 hrs by LC-MS/MS analysis; type: ADME, organism-based, Canis lupus familiaris; settings: in vivo; summary of the method: as §4
[30] = Oral bioavailability in Sprague-Dawley rat at 10 mg/kg measured up to 24 hrs by LC-MS/MS analysis; type: ADME, organism-based; settings: in vivo; summary of the method: as §2

Row | Structure (SMILES) | clearance [2] | CL free [3] | fraction unbound at 4 h, 5 µM [4] | bioavailability [6] | CL free [7] | half-life [8] | fIC50 [10] | clearance [11] | fraction unbound at 4 h, 5 µM [12] | clearance [13] | half-life [14] | IC50 [15] | Vd [16] | fraction unbound at 4 h, 5 µM [17] | half-life [18] | IC50 [19] | solubility thermodynamic [20] | IC50 [21] | IC50 [22] | Vd [23] | further results
1 | Cc1ccc(=O)n(-c2ccccc2)c1 |  |  |  |  |  |  |  |  |  |  |  |  |  |  |  |  |  |  |  |  | Activity (Mus musculus [1]): Active
2 | CCOc1cc(NC(=O)NCc2cc(C)c(-c3cn(C)nc3C(F)(F)F)nn2)cc(Cl)n1 | 4.17 mL/min/kg | < 383 mL/min/kg | 0.002 | 20% | < 43.3 mL/min/kg | 0.55 h | 1 nM | 10.3 mL/min/kg | 0.016 | 7.83 mL/min/kg | 3.1 h | 7700 nM | 0.38 L/kg | 0.001 | 1.1 h | 45 nM | 36 µg/mL (≈ 76.6 µM) | 20 nM | 20000 nM | 0.49 L/kg | bioavailability [5]: 30%; inhibition at 10 µM (CYP2C19): 61%; bioavailability [9]: 10%; inhibition at 10 µM (CYP2C9): 58%; inhibition at 10 µM (CYP3A4): 23%; Vd [24]: 2.1 L/kg; solubility thermodynamic [25]: 5 µg/mL (≈ 10.6 µM)
3 | CCOc1cc(NC(=O)NCc2cc(C)c(-c3cn(C)nc3C(F)(F)F)cn2)cc(Cl)n1 |  | 450 mL/min/kg |  |  | 150 mL/min/kg |  |  |  |  |  |  | 11 nM |  |  |  |  |  | 22 nM | 22000 nM |  | inhibition at 10 µM (CYP2C19): 100%; inhibition at 10 µM (CYP2C9): 83%; inhibition at 10 µM (CYP3A4): 83%
4 | CCOc1cc(NC(=O)NCc2cc(C)c(-c3cn(C)nc3C(F)(F)F)nn2)cc(C(F)(F)F)n1 | 1.52 mL/min/kg | 140 mL/min/kg | 0.001 | 64% | < 38.3 mL/min/kg | 2.3 h | 0.6 nM | 4 mL/min/kg | 0.003 | 1.67 mL/min/kg | 7.6 h | 8800 nM | 0.35 L/kg | < 0.001 | 2.7 h | 87 nM | 23 µg/mL (≈ 45.7 µM) | 29 nM | 29000 nM | 0.81 L/kg | Activity (Mus musculus [26]): Active; inhibition (INH) [27]: Not Active; bioavailability [9]: 29%; Activity (Fibroblast): Active; Vd [24]: 1.1 L/kg; solubility thermodynamic [25]: 2.7 µg/mL (≈ 5.36 µM)
5 | CCOc1nc(C)cc(NC(=O)NCc2cc(C)c(-c3cn(C)nc3C(F)(F)F)nn2)c1C | 6.17 mL/min/kg | 283 mL/min/kg | 0.014 | 29% | 36.7 mL/min/kg | 0.45 h | 1.3 nM | 12.2 mL/min/kg | 0.022 | 11 mL/min/kg | 1.6 h | 4500 nM | 0.54 L/kg | 0.004 | 1 h | 49 nM | 15 µg/mL (≈ 32.4 µM) | 16 nM | 16000 nM | 0.47 L/kg | Activity (Mus musculus [28]): Active; bioavailability [29]: 39%; bioavailability [30]: 84%; Vd [24]: 1.5 L/kg; solubility thermodynamic [25]: 505 µg/mL (≈ 1090 µM)

From ChEMBL document CHEMBL4834436, “Discovery of the S1P2 Antagonist GLPG2938 (1-[2-Ethoxy-6-(trifluoromethyl)-4-pyridyl]-3-[[5-methyl-6-[1-methyl-3-(trifluoromethyl)pyrazol-4-yl]pyridazin-3-yl]methyl]urea), a Preclinical Candidate for the Treatment of Idiopathic Pulmonary Fibrosis” (J Med Chem, 2021)
